Results published in ChEMBL document CHEMBL3758101, “Synthesis and biological evaluation of fluorinated 1,5-diarylpyrrole-3-alkoxyethyl ether derivatives as selective COX-2 inhibitors endowed with anti-inflammatory activity” (Eur J Med Chem, 2016).

Legend:
[1] = biological target: T1, Prostaglandin G/H synthase 1 (Mus musculus, UniProt P22437); assay: Inhibition of COX-1 in mouse J774 cells assessed as reduction in PGE2 level using arachidonic acid as substrate preincubated for 15 mins followed by incubation with arachidonic acid for 30 mins by radio immunoassay; assay type: cell-based
T1 sequence (P22437 whole entry): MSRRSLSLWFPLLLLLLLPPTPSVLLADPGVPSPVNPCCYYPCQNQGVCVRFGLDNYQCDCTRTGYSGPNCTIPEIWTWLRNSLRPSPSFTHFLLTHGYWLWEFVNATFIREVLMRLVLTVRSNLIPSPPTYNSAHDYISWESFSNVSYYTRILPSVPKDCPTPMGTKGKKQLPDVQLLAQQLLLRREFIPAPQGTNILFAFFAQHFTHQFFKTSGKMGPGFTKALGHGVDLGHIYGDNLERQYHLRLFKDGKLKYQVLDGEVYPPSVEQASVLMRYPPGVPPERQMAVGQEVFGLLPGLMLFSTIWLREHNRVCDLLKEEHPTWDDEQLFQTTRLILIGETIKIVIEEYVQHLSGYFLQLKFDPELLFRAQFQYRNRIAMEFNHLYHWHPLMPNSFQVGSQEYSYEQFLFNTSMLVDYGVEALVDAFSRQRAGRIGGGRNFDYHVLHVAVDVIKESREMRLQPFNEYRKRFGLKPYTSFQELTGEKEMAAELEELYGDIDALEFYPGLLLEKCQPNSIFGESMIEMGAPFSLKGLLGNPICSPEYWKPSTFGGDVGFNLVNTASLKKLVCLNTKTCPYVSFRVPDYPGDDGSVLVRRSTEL
In short: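 Murine J774 macrophages (2.5 × 10^5 cells/mL) were adhered 2 h at 37 °C and given fresh medium. Cells were pretreated with compound at 100 µM for 15 min, then incubated 30 min at 37 °C with 15 µM arachidonic acid. Supernatant PGE2 was measured by RIA as % inhibition versus control; triplicate wells, three experiments, IC50 from a sigmoidal variable-slope fit.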

Rattus norvegicus = assay: Antiinflammatory activity in Sprague-Dawley rat model of carrageenan-induced […] at 10 mg/kg, po administered 2 hrs post carrageenan challenge measured after 60 mins by […] (reference value: 35.4 +/- 3.6 ml); assay type: functional

- IC50 [1]: > 100 µM
Compound: Cc1c(CCOCCCF)cc(-c2ccc(S(C)(=O)=O)cc2)n1-c1ccc(F)cc1
- Activity (Rattus norvegicus): 53.5 g
